Compound activity from PubChem.
Arr AP2 block: human beta-arrestin and AP2 interaction inhibition | AID 504490 | FITC-arrestin peptide / GST-AP2 beads, flow cytometry; AP2 beta2 appendage carries R879A mutation | 0.31% of 340,000 active | inhibition, % at 10 µM;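 active = inhibition above a set limit, near 3 SD of compounds lacking own fluorescence, cut at about 54% in these data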;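 also: plate controls were DMSO wells for no effect and 5 µM unlabelled arrestin peptide for full effect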
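Material – GST-tagged AP2 beta2-adaptin appendage (R879A) on 4 µm glutathione beads · Probe or stimulus – fluorescein-tagged arrestin peptide at 50 nM final · Timing – 12 min plus 1 h, RT · Detection – bead flow cytometry, FITC channel · Read-out basis – inhibition as reduced fluorescein signal on beads, percent · Medium – PBS plus Tween 20 (0.05%) and BSA (0.1%)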
iPSC survival up: increases survival of single human iPS cells; hiPSC single-cell survival, ATPlite luminescence; 100% = ROCK inhibitor wells, 0% = DMSO; survival enhancement, % at 20 µM; 0.044% of 360,000 active; AID 602274; in the data active = survival enhancement above about 18%;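 also: cells exposed to compounds for 16 hours before the ATP read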
H9c2 protect: modulators protecting cardiomyocytes from myocardial damage | 0.63% of 360,000 active | protection from H2O2 cell death, % at 20 µM | H9c2 cardiomyocytes, H2O2 injury protection, ATPLite, 2 h | AID 588492;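 active = compounds giving at least 50% protection of heart cells from peroxide-induced death in the single-dose screen, raw or plate-pattern-corrected value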;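 also: 0% = DMSO wells with peroxide and 100% = DMSO wells without peroxide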
FAS-TE inh: blocks the thioesterase domain of human fatty acid synthase | P49327 | recombinant FAS-TE, OMFH fluorogenic substrate, fluorescence endpoint | 0.67% of 360,000 active | inhibition, % at 15 µM;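 active = compounds whose normalised, plate-corrected inhibition of enzyme fluorescence in the single-dose primary screen is 50% or more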;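 also: 0% = DMSO with enzyme and 100% = substrate without enzyme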
SENP1 inh: inhibitors of human SENP1 SUMO protease catalytic domain | Q9P0U3 | recombinant SENP1 catalytic domain, CyPet-SUMO1-YPet FRET cleavage | inhibition, % at 10 µM | 0.21% of 360,000 active;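 active = inhibition at least 30% at 10 µM, raw YFP signal under a set limit, fluorescence ratio 0.5 to 1.5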;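 also: 0% = enzyme with DMSO and 100% = no enzyme wells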
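material = recombinant human SENP1 catalytic domain, His6-tagged | quantity = 20 pM enzyme | reagent = 25 nM SUMO1 FRET substrate | compound dosing = 10 µM single point, 0.5% DMSO | timing = 50 min enzyme reaction, room temperature, light-protected | detection = FRET, CFP and YFP emission | control set = no-enzyme low, enzyme-DMSO high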
NR3A LBD binder: modulates the human NR3A ligand-binding domain; Tm shift relative to glycine control, % at 25 µM; 2.5% of 340,000 active; NR3A LBD differential scanning fluorimetry, Tm shift; 0% = protein alone, 100% = glycine-bound protein;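 active = melting temperature shift of at least 10% of the positive control shift, at one fixed dose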
* marks the source's active call; other numbers are inactive results; · = no result shown. In the library only some 4% were active in any assay of this set; here they are far more common.

SMILES | Arr AP2 block | iPSC survival up | H9c2 protect | FAS-TE inh | SENP1 inh | NR3A LBD binder
CCOC(=O)c1c(N)sc2c(NC(C)=O)cccc12 | 3 | 0 | -2 | -6 | -1 | 31*
O=C(Nc1ccc2c(c1)OCCO2)C1c2ccccc2OCC(=O)N1CCc1ccccc1 (configuration not stated) | · | 1 | · | -2 | 1 | ·
Cc1ccc(S(=O)(=O)N2C(c3ccccc3)CC(=O)C3CN(S(=O)(=O)c4ccc(Cl)cc4)C(c4ccccc4)CC32)cc1 (configuration not stated) | · | · | · | · | 1 | ·
Cc1ccc(-c2nc(C=Nc3ccc(O)cc3)c(O)o2)cc1 | 8 | 1 | -4 | -8 | -29 | 11*
CN(C)S(=O)(=O)N1CCN(C(=O)c2ccccc2)CC1 | -7 | -2 | 0 | -10 | 1 | 0
Cc1ccc(Nc2nc(-c3sc(C)nc3C)cs2)cc1 | 32 | -1 | -6 | 17 | 1 | -11
Cc1cccc(-c2ccc3[nH]c4c(c3c2)CCN2C[C@@H]([C@H](C)OC(=O)Nc3ccccc3C)[C@@H](N(C)C(=O)Nc3ccccc3C)C[C@@H]42)c1 | · | 0 | 2 | 50 | -42 | ·
CCOc1ncccc1C(=O)Nc1ccc(S(=O)(=O)N2CCCC2)cc1 | 29 | -2 | 14 | -4 | 1 | 6
COc1ccc(NC(=O)c2ccc(NC(=O)c3cccs3)cc2)cc1 | 2 | 0 | -5 | -3 | 0 | 26*
Cc1ccc2cc(C(c3nnnn3C(C)(C)C)N3CCCCCC3)c(=O)[nH]c2c1 (configuration not stated) | 1 | -2 | 6 | -5 | 3 | 11*
CCOc1cc(/C=C(\C#N)C(=O)Nc2cccc(C(=O)O)c2)cc(Br)c1OC(=O)c1ccc(OC)cc1 | 0 | 1 | -2 | 84* | -34 | -2
CCOC(=O)N1CCN(Cc2cc(=O)oc3ccc4ccccc4c23)CC1 | 7 | 1 | -14 | 10 | -7 | -3
O=C(Cc1csc(NC(=O)Nc2ccc(Cl)cc2)n1)NC1CCCC1 | 31 | 0 | -15 | -3 | -1 | 13*
Cc1cc(C)cc(N2C(=O)c3nccnc3C2=O)c1 | 1 | 2 | -2 | -12 | 1 | 14*
COc1ccc(NC(=O)CN(C)C(=O)c2cn(-c3ccccc3)nc2-c2ccc(OC)cc2)cc1 | 1 | 0 | 6 | 8 | -1 | -7
Cn1c(=O)cc2c3c(c(N4CCCCC4)ccc31)C(=O)c1ccccc1-2 | 10 | 0 | 36 | -29 | 33* | -2
Oc1ccc(/C=N/N=C/c2ccc(O)c(O)c2)cc1O | 1 | 0 | 52* | -3 | 3 | 28*
CC1(C(=O)NS(=O)(=O)c2cccs2)CCN1C(=O)c1ccccc1 (configuration not stated) | · | -1 | 1 | -7 | 1 | ·
COc1cc(/C=N/Nc2ccc([N+](=O)[O-])cc2S(=O)(=O)N2CCOCC2)cc(OC)c1OC | -9 | 2 | -2 | 46 | -28 | 0
Cc1ccc2[nH]c(-c3cccc(N)c3)cc2c1 | 0 | -2 | 2 | 5 | -5 | 31*
CCN(CC)S(=O)(=O)c1ccc(N2CCCC2)c(NS(=O)(=O)c2ccccc2)c1 | 5 | 3 | -3 | 7 | -2 | 16*
CCn1cc(C(=O)Nc2ccc(F)c(F)c2)cn1 | 12 | -2 | 3 | -4 | 1 | -6
CCCCNC(=O)c1nc(C2CCN(S(=O)(=O)c3ccc(Cl)cc3)CC2)oc1-c1ccccc1 | · | · | · | · | 3 | ·
O=C(/C=C/c1cccc([N+](=O)[O-])c1)Nc1ccc(NC(=O)c2cccs2)cc1 | -3 | -2 | 13 | 0 | 0 | 25*
Fc1cccc(-n2cc(-c3ccccc3)c3c(=S)nc[nH]c32)c1 | 13 | 0 | 64* | 21 | 0 | -5
SMILES | Arr AP2 block | iPSC survival up | H9c2 protect | FAS-TE inh | SENP1 inh | NR3A LBD binder
CN(Cc1ccccc1)C(=O)CCn1c(=O)oc2ccccc21 | 15 | -2 | -2 | -3 | 2 | -2
CSc1ccccc1NC(=O)C1(C)CCN1C(=O)Cc1ccccc1Cl (configuration not stated) | · | -2 | 3 | 1 | 2 | ·
CCOc1ccc(C(=O)Nc2ccc(-c3nc4ccccc4[nH]3)cc2)cc1[N+](=O)[O-] | 4 | -1 | 8 | 5 | 0 | 212*
CCOc1ccc(NC(=O)c2cc3cc4ccc(OC)cc4nc3o2)cc1 | -7 | -2 | 5 | -8 | -12 | 13*
Nc1ccc2nc(SCC(=O)Nc3ccc(N4CCOCC4)c(Cl)c3)sc2c1 | -11 | 1 | -28 | -4 | -2 | 18*
Cc1ccc(C(=O)O/N=C(\N)c2ccc(Br)cc2)cc1C | 7 | 1 | -6 | 0 | 2 | 7
COc1ccccc1CNC(=O)c1nn(C)c2c1CS(=O)(=O)c1ccccc1-2 | -3 | 1 | 7 | 9 | 2 | 18*
O=C(Nc1ccc(Cl)cc1)Nc1nnc(SCc2ccc(Cl)cc2)s1 | -7 | 1 | -23 | -4 | 2 | -2
Cc1nc(C)c(-c2csc(Nc3ccc(S(N)(=O)=O)cc3)n2)s1 | 3 | -1 | -6 | 0 | 1 | 32*
COc1ccccc1NS(=O)(=O)c1cc(C(=O)NC2CC(C)(C)NC(C)(C)C2)ccc1Cl | -17 | 3 | 12 | 1 | 5 | 2
Nc1ccc2c3c(cccc13)C(=O)N(c1ccccc1)C2=O | 3 | -1 | 1 | -166 | -36 | -3
CCOC(=O)c1c(N)sc(C(=O)Nc2ccccc2)c1C | 40 | -3 | -32 | 2 | 3 | 27*
CCN(c1ccccc1)S(=O)(=O)c1ccc(Cl)c(NC(=O)CN(C)Cc2cccc(F)c2)c1 | 1 | -1 | -14 | 24 | -1 | -2
CC1=NNC(=O)C1CC(=O)N/N=C/c1ccc(C)o1 (configuration not stated) | -8 | 2 | 0 | -2 | 1 | 18*
O=[N+]([O-])c1cc(S(=O)(=O)Nc2ccccc2)ccc1N1CCN(c2ccc(O)cc2)CC1 | -3 | -4 | 2 | -18 | -13 | -6
CC1CCN(C2(O)C(=O)Nc3ccc(Cl)cc32)CC1 (configuration not stated) | 5 | 1 | -1 | -3 | -3 | 1
C[C@@H](CO)NC(=O)c1[nH]cnc1C(=O)Nc1ccc(CNC(=O)OC(C)(C)C)cc1 | · | 5 | 10 | -3 | 1 | ·
COC(=O)N1CCCCC1c1cc(C(=O)NCc2cccnc2)no1 (configuration not stated) | · | 4 | 4 | -4 | -1 | ·
NS(=O)(=O)c1ccc(C(=O)Nc2ccc(-c3nc4cccnc4s3)cc2)cc1 | 5 | 0 | 0 | -2 | -21 | 30*
CCN(CC(=O)Nc1c(F)cccc1F)C(=O)/C=C/c1ccc(C)o1 | -14 | 0 | 9 | -6 | 1 | 2
COc1ccc(CNn2c(-c3cccs3)nc3ccccc3c2=O)cc1OC | -17 | 0 | 67* | 16 | 3 | 0
COc1ccc([N+](=O)[O-])cc1CN1CCN(c2ncc(Cc3ccccc3)cn2)CC1 | · | · | · | · | 3 | ·
CCCCn1c(N)c(N(CC)C(=O)c2cccs2)c(=O)[nH]c1=O | -5 | -3 | -2 | -7 | -21 | 0
